In ChEMBL document CHEMBL1131058, “Studies on quinazolines and 1,2,4-benzothiadiazine 1,1-dioxides. 8.1, 2 synthesis and pharmacological evaluation of tricyclic fused quinazolines and 1,2,4-benzothiadiazine 1,1-dioxides as potential alpha1-adrenoceptor antagonists” (J Med Chem, 1998) one finds Ki, inhibition and Inhibition data, which are given here for 6 compounds.

SMILES strings stand for the structures.

As a reminder, the Ki is the equilibrium dissociation constant of an inhibitor or competing ligand from its target. For orientation: inhibition means the percentage by which the read-out fell short of the control. Low readings indicate little suppression, high ones strong suppression. As a reminder, the Inhibition is how much of the control response was suppressed. Read a high Inhibition as a strong effect.

Assay [1] addresses T1, Serotonin 1 (5-HT1) receptor (Rattus norvegicus, UniProt P28564+P30940+P19327+P28565). Kind of assay: Compound is evaluated for binding affinity towards 5-hydroxytryptamine 1 receptor using [3H]5-HT in rat brain cortex. The class given is tissue-based. In short, it runs like this: (§1)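 Contract radioligand competition binding. Sources: 5-HT1 and 5-HT1A in rat brain cortex; 5-HT2 and σ2 in rat brain; σ in guinea pig brain; D2, rhD2 and rhD3 in CHO cells with [³H]spiperone; H1 in guinea pig lung with [³H]pyrilamine. Inhibition constants reported; no constant given where inhibition at 10 µM was below 50%.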

The target in another assay is D(3) dopamine receptor (Homo sapiens, UniProt P35462). The assay can be described thus: Compound is evaluated for binding affinity towards recombinant human Dopamine receptor D3 using [3H]spiperone in CHO cells. The class given is cell-based. In short, it runs like this: as §1
The target of the next assay is Histamine H1 receptor (Cavia porcellus, UniProt P31389). The assay can be described thus: Compound is evaluated for binding affinity towards Histamine H1 receptor using [3H]pyrilamine in guinea pig lung. The class given is tissue-based. In short, it runs like this: as §1
The target of assay [2] is Sodium channel alpha subunits; brain (Types I, II, III) (Rattus norvegicus) (UniProt P04775+P04774+P08104). The assay can be described thus: Displacement of [3H]batrachotoxin from rat brain sodium channel at 10 uM. The class given is tissue-based. The method in brief:
(§2)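 Radioligand competition binding was done by an outside contract lab (Pan Lab). Inhibition constants (Ki) were derived from displacement of the stated tritiated ligand. Each compound was tested at 10 µM. Where inhibition at that concentration stayed below 50%, no Ki was reported.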
For orientation: Loss of bound radioactivity is the signal in a displacement assay; it reports binding, not function.

In assay [3] the test system is Sigma 2 receptor. Kind of assay: (§3) Binding affinity towards Sigma 2 receptor using [3H]ifenprodil in rat brain at 10 uM. The class given is tissue-based. In short, it runs like this: as §2
The target in assay [4] is T2, Adrenergic receptor alpha-1 (Rattus norvegicus, UniProt P15823+P23944+P43140).
T2 sequence (P15823 whole entry): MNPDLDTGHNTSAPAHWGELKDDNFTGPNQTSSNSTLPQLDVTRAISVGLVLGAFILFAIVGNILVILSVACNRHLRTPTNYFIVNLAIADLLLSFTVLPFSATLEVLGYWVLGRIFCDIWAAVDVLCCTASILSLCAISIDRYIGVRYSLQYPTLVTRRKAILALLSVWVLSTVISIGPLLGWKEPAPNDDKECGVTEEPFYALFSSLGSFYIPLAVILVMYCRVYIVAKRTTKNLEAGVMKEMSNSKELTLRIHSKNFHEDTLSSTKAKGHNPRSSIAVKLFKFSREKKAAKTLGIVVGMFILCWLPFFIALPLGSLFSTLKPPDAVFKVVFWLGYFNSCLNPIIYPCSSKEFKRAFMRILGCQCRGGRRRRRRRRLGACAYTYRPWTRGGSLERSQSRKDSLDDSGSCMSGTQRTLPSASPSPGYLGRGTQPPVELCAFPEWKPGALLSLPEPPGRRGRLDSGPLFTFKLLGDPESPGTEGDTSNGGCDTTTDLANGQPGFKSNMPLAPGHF
T2 sequence (P23944 whole entry): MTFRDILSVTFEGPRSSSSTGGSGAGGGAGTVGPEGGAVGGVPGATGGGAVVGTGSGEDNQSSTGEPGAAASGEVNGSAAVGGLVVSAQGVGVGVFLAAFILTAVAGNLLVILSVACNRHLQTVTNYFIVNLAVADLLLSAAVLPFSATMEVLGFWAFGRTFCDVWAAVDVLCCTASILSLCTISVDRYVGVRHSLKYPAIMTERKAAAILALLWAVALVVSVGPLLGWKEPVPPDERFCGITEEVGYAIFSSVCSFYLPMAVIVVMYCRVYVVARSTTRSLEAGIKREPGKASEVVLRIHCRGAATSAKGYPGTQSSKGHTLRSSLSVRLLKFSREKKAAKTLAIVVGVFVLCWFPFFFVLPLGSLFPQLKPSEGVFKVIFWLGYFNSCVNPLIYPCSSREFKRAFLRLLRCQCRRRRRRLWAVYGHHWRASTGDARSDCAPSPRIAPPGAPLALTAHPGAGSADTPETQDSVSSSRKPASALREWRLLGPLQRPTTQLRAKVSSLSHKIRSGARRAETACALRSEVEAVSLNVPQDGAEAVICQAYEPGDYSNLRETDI
T2 sequence (P43140 whole entry): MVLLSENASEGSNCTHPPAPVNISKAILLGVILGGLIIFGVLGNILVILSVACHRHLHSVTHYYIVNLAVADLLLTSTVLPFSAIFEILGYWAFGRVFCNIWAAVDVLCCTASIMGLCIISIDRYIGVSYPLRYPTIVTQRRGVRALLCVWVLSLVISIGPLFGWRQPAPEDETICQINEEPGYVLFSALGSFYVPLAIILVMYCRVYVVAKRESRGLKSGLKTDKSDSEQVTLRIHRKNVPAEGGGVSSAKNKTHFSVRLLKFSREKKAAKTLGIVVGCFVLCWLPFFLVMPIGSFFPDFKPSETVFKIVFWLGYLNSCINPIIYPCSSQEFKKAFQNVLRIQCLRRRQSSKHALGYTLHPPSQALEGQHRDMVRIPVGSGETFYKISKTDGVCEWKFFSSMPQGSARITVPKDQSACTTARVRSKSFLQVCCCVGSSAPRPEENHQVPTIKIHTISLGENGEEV
The assay can be described thus: Binding affinity towards Alpha-1 adrenergic receptor measured by displacement of [3H]prazosin from rat brain cortex membranes. The class given is cell membranes, Membrane. In short, it runs like this:
(§4)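 Triplicate competition binding against 0.2-0.25 nM [³H]prazosin in Tris buffer pH 7.4, 30 min at room temperature. Competitor range 0.1-200 nM. Nonspecific binding defined with 10 µM phentolamine. Reaction stopped by GF/B filtration with two cold Tris washes. Membrane protein 300-400 µg per assay. Ki calculated from the data; mean ± SEM of 3-6 experiments.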

Assay [5] deals with Alpha-2A adrenergic receptor (Homo sapiens) (UniProt P08913). The assay can be described thus: Compound is evaluated for binding affinity towards Alpha-2A adrenergic receptor using [3H]MK912 at 10 uM.
In assay [6] the target is T1, Serotonin 1 (5-HT1) receptor. Kind of assay: Compound is evaluated for binding affinity towards 5-hydroxytryptamine 1 receptor using [3H]5-HT in rat brain cortex at 10 uM. Type of assay: tissue-based. The method in brief: (§5)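 Single-concentration screen at 10 µM in contract radioligand binding assays. Records whether inhibition of specific radioligand binding stayed below 50%.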

The target of assay [7] is T3, D(2) dopamine receptor (Homo sapiens, UniProt P14416). Kind of assay: Compound is evaluated for binding affinity towards Dopamine receptor D2 using [3H]spiperone in CHO cells. The class given is cell-based. In short, it runs like this: as §1
Assay [8] addresses Sigma 2 receptor. The assay is described as §3. Type of assay: tissue-based. In short, it runs like this:
as §5
This is another data set of the same source.

In assay [9] the target is 5-hydroxytryptamine receptor 1A (Rattus norvegicus) (UniProt P19327). Kind of assay: Compound is evaluated for binding affinity towards 5-hydroxytryptamine 1A receptor using [3H]-8-OH- -DPAT in rat brain cortex at 10 uM. Type of assay: tissue-based. In short, it runs like this: as §5
In assay [10] the target is T2, Adrenergic receptor alpha-1. The assay can be described thus: Compound is evaluated for binding affinity towards Alpha-1 adrenergic receptor in rat brain cortex membrane. Type of assay: cell membranes. The method in brief: as §4
Assay [11] deals with T3, D(2) dopamine receptor. The assay can be described thus: Compound is evaluated for binding affinity towards Dopamine receptor D2 using [3H]-spiperone in CHO cells at 10 uM. Type of assay: cell-based.
For assay [12], the target named is Sigma 2 receptor. Kind of assay: Binding affinity towards Sigma 2 receptor using [3H]ifenprodil in rat brain. Type of assay: tissue-based. The method in brief:
as §1

Sequence of 5-hydroxytryptamine receptor 1A (Rattus norvegicus) (P19327 whole entry): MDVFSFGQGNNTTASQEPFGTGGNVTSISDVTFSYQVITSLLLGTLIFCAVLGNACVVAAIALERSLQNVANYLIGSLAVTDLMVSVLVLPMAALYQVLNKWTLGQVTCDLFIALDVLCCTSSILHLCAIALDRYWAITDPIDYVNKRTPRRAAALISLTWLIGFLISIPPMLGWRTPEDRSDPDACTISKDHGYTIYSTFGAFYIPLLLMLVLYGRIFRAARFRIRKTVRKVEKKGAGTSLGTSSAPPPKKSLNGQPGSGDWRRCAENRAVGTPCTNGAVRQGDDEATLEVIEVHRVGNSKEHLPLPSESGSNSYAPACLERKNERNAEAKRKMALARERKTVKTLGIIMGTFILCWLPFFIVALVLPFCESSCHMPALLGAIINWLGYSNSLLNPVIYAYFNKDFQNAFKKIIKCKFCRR
T3 sequence (P14416 whole entry): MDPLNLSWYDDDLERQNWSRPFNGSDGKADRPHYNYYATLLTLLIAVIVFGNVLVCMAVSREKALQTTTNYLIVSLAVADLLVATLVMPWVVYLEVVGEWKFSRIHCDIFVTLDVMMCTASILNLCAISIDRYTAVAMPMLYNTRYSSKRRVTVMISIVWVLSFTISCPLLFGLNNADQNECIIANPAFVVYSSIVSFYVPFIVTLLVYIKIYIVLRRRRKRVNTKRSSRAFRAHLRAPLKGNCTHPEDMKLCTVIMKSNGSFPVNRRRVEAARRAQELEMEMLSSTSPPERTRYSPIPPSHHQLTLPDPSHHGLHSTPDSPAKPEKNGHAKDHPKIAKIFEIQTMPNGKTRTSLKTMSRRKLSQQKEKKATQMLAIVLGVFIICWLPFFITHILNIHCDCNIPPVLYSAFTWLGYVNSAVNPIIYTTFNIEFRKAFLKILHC
Sequence of Histamine H1 receptor (P31389 whole entry): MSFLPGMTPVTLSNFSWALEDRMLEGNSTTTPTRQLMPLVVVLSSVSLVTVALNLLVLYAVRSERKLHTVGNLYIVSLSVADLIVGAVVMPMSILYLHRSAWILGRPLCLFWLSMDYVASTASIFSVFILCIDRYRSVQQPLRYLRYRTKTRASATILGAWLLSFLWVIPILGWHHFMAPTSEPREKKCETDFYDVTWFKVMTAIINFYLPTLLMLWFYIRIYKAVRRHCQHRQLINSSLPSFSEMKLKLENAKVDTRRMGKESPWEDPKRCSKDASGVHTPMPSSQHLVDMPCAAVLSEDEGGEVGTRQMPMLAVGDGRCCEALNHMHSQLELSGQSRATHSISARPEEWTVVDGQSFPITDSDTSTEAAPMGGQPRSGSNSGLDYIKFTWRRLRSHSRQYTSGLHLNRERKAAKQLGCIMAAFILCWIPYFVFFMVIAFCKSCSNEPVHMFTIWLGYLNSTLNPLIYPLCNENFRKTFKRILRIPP
Sequence of Alpha-2A adrenergic receptor (Homo sapiens) (P08913 whole entry): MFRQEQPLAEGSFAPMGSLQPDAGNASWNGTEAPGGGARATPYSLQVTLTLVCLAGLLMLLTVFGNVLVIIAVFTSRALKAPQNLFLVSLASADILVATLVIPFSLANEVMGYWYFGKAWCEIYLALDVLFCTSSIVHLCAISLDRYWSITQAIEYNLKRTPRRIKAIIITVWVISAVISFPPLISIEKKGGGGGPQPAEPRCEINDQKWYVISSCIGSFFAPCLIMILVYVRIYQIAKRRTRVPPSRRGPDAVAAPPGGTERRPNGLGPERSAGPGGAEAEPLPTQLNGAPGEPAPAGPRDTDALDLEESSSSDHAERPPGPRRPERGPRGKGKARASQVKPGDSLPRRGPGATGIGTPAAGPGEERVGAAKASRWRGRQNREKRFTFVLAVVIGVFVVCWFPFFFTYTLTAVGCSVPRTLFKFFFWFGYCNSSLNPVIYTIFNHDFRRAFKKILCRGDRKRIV
Sequence of D(3) dopamine receptor (P35462 whole entry): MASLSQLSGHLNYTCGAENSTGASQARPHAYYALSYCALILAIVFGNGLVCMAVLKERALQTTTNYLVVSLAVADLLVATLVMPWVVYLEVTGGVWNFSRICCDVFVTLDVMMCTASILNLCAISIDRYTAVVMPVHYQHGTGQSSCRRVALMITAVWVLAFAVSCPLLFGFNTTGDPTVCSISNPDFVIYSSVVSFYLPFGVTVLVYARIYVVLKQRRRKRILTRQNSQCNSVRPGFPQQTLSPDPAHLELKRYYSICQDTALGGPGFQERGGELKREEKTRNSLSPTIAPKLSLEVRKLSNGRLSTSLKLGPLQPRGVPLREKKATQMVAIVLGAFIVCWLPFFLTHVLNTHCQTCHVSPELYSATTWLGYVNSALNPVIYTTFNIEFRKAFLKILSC

As to `COc1ccccc1N1CCN(CC2CN3C(=O)Nc4ccccc4C3=N2)CC1` (stereo not drawn), the inhibitory constant (Ki) was 2.5 µM in assay [1], 2.2 µM on D(3) dopamine receptor and 0.961 µM on Histamine H1 receptor. The inhibition (in assay [2]; with Sigma 2 receptor [3]) was below 50% throughout.
In [4], `COc1ccccc1N1CCN(Cc2cnc3c4ccccc4nc(O)n23)CC1` displayed a Ki of 0.00506 µM. Moreover, the inhibition in the assay with Sigma 2 receptor [3] is below 50%.
Regarding `COc1ccccc1N1CCN(C[C@@H]2CN=C3c4ccccc4NC(=O)N32)CC1`, the inhibition in [5] was below 50%.
With `COc1ccccc1N1CCN(CC2CN=C3c4ccccc4N=C(SC)N32)CC1` (stereo not drawn), the inhibition constant Ki is 1.839 µM in assay [6] and 0.449 µM at D(2) dopamine receptor [7]. Moreover, on Sigma 2 receptor [8], the Inhibition was below 50%.
With `Oc1nc2ccccc2c2ncc(CN3CCN(c4ccccc4Cl)CC3)n12`, the inhibition (in assay [9]; at D(2) dopamine receptor [11]) was below 50% each time. Further, the values for the Ki (in assay [10]; on Sigma 2 receptor [12]) were 0.00712 µM and 3.05 µM, respectively.
In turn, `COc1ccccc1N1CCN(Cc2cn3c(O)nc4ccccc4c3n2)CC1` showed an inhibition in assay [9] below 50%. Moreover, the Ki stood at 0.00653 µM in [4] and 4.88 µM at Sigma 2 receptor [12].
